Residue numbers refer to the chain shown, from its start. Names may count otherwise. “Also recorded” adds a separate entry of the source.

Assay [1] relates to STAC3 W284S. The assay is described as follows: ITC, II–III loop with STAC3 W284S. The assay is classed as binding, human. The conditions noted are these: 25 °C, pH 7.4, NAM mutant W284S. (In general: Isothermal titration calorimetry measures the heat released or taken up as one component is titrated into another.)
For assay [2], the system named is human CaV1.2. The assay is described as follows: CaV1.2 inactivation. To be noted: Xenopus oocytes, two-electrode voltage clamp, Ba^2+ or Ca^2+ solution. The assay is classed as cell-based. Summed up: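 Human CaV1.2 α1c (splice variant a1c77) cRNA (8.2–10.9 ng) was co-injected with rabbit β1 (11.7–15.5 ng), with optional rabbit α2δ (11.7 ng) and human STAC3 isoform a (9.8–13.0 ng). Oocytes were held at 18 °C in OR3 (pH 7.6) and recorded 3–4 d later. BAPTA was pre-injected; perfusate was 40 mM Ba2+ or Ca2+, pH 7.4. P/4 leak subtraction; two-tailed unpaired t test.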

Assay [3] has as its system CaV1.2. The conditions noted are these: ref [15]; cited from earlier work.
For assay [4], the system named is skeletal muscle CaV1.1 complex. The conditions noted are these: STAC3 W284S; ref [18]; listed as NAM mutation; cited from earlier work.
For assay [5], the system named is stac^−/− myotubes. The conditions noted are these: ref [16], cited from earlier work.
Assay [6] addresses T1, STAC3 tandem SH3 domains (residues 245–364) (human, UniProt Q96MF2-1 245-364).
T1 sequence (looked up): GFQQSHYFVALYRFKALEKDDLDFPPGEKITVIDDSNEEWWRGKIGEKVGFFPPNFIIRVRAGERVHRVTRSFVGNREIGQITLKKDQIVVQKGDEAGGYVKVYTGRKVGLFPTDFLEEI
Briefly: ITC.

For assay [7], the target named is T2, STAC1 tandem SH3 domains (residues 288–402) (human, UniProt Q99469 288-402).
T2 sequence (looked up): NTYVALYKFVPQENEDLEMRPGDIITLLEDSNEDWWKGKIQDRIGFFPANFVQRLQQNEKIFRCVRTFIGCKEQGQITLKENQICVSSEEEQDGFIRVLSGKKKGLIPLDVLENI
Briefly: ITC.

For assay [8], the target named is T3, STAC2 tandem SH3 domains (residues 296–411) (human, UniProt Q6ZMT1 296-411).
T3 sequence (looked up): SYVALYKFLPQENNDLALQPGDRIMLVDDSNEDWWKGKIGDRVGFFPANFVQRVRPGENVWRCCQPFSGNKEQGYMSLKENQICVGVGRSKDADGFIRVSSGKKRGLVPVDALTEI
The assay is described as follows: ITC.

Assay [9] concerns the target T4, STAC2 tandem SH3 domains with Gln-306 mutated to Leu (human, UniProt Q6ZMT1 296-411, Gln-306 to Leu).
T4 sequence (looked up): T3 sequence (looked up) with Q11L
The assay is described as follows: ITC.

In the case of “CaV1.1 728–775: fragment 728–775 of the CaV1.1 II–III loop (core II–III loop) (NVNEVKDPYPSADFPGDDEEDEPEIPLSPRPRPLAELQLKEKAVPIPE; left off: His6, end not stated, cleaved | maltose-binding protein, end not stated, cleaved)”, the “interaction detected by ITC” value is recorded as “no longer able to detect an interaction” in assay [1] and “decreases the affinity to levels below detection” in assay [1] (listed as II–III loop peptide).
In the case of “IPRAAA: mutation at the binding interface tested for CaV1.2 inactivation (NVNEVKDPYPSADFPGDDEEDEPEAALSPAPRPLAELQLKEKAVPIPE; left off: His6, end not stated, cleaved | maltose-binding protein, end not stated, cleaved)”, the “effect on slowing of CaV1.2 inactivation induced by STAC3” value (“effect on slowing” below) in [2] was “neither mutations at the binding interface (W284S or IPRAAA) nor an outright deletion of both SH3 domains affected the slowing of inactivation”.

B1: STAC3: human STAC3 isoform a (NP_659501.1) (protein)
chain: T1 sequence (looked up)
modifications: left off: His6, end not stated, cleaved | maltose-binding protein, end not stated, cleaved
For B1, the “effect on inactivation of CaV1.2” value in assay [3] is given as “dramatic reduction in the speed of inactivation”.

B2: W284S: STAC3 disease mutation linked to Native American myopathy (protein)
chain: MTEKEVLESPKPSFPAETRQSGLQRLKQLLRKGSTGTKEMELPPEPQANGEAVGAGGGPIYYIYEEEEEEEEEEEEPPPEPPKLVNDKPHKFKDHFFKKPKFCDVCARMIVLNNKFGLRCKNCKTNIHEHCQSYVEMQRCFGKIPPGFHRAYSSPLYSNQQYACVKDLSAANRNDPVFETLRTGVIMANKERKKGQADKKNPVAAMMEEEPESARPEEGKPQDGNPEGDKKAEKKTPDDKHKQPGFQQSHYFVALYRFKALEKDDLDFPPGEKITVIDDSNEESWRGKIGEKVGFFPPNFIIRVRAGERVHRVTRSFVGNREIGQITLKKDQIVVQKGDEAGGYVKVYTGRKVGLFPTDFLEEI
modifications: left off: His6, end not stated, cleaved | maltose-binding protein, end not stated, cleaved
With B2, the “recruitment of STAC3 into the skeletal muscle CaV1.1 complex / interaction with CaV1.1” value in [4] was “did not appear to abolish the interaction between CaV1.1 and STAC3”. Moreover, the “effect on slowing” value in [2] is on record as “neither mutations at the binding interface (W284S or IPRAAA) nor an outright deletion of both SH3 domains affected the slowing of inactivation”. The “effect on EC coupling” value in assay [5] (STAC3 W284S (NAM mutation)) is “diminished EC coupling; also recorded: large reduction in EC coupling”. For the same molecule, the “effect on depolarization-induced calcium release” value in [5] (reconstituted stac^−/− myotubes, [17]) was “drastic reduction in depolarization-induced calcium release”.
By Kd is commonly meant the free concentration of one partner at which half of the binding sites on the other are occupied at equilibrium, for simple one-to-one binding. For NVNEVKDPYPSADFPGDDEEDEPEIPLSPRPRPLAELQLKEKAVPIPE (domain or fragment, human, UniProt Q13698 728-775, looked up) [CaV1.1 728–775 (core II–III loop)], the “fold higher affinity than STAC2” value in assay [6] is ~2.2 fold; in assay [7] it was ~2.4 fold. Besides, the Kd in assay [8] worked out at 1.85 µM.

B3: deletion of both SH3 domains: truncated STAC3 missing both SH3 domain (1–244) (protein, UniProt Q96MF2 1-244, looked up, fragment)
chain: MTEKEVLESPKPSFPAETRQSGLQRLKQLLRKGSTGTKEMELPPEPQANGEAVGAGGGPIYYIYEEEEEEEEEEEEPPPEPPKLVNDKPHKFKDHFFKKPKFCDVCARMIVLNNKFGLRCKNCKTNIHEHCQSYVEMQRCFGKIPPGFHRAYSSPLYSNQQYACVKDLSAANRNDPVFETLRTGVIMANKERKKGQADKKNPVAAMMEEEPESARPEEGKPQDGNPEGDKKAEKKTPDDKHKQP
As to B3, the “effect on slowing” value in assay [2] is “neither mutations at the binding interface (W284S or IPRAAA) nor an outright deletion of both SH3 domains affected the slowing of inactivation; also recorded: still resulted in slower inactivation”.
EDEPEIPLSPRPRP (peptide, UniProt Q13698 747-760, looked up) [CaV1.1 747–760 (minimal peptide)] showed a Kd in [6] of 10.6 µM. The “fold lower affinity than wild type” value in [9] is ~2 fold.

(Values after PMC5692558 (Proceedings of the National Academy of Sciences of the …, 2017).)
